# BB579 growth dn: chemicals that inhibit yeast BB579 growth in restrictive medium (lifespan-shortening candidates). S. cerevisiae BB579 growth, OD615, 48 h. actives 0.51% (n = 140,000). inhibition, % at 10 µM. AID 804;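 active = inhibition above a set limit, 3 SD over the mean compound inhibition, cut at about 44% in these data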
#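 Detection: OD615 turbidity measurement; Material: Saccharomyces cerevisiae DeaD strain BB579, replicative lifespan model yeast; Timing: 48 h exposure, 30 °C; Doses: single 10 µM dose; Medium: CSMM-D restrictive synthetic medium containing dextrose (glucose); Controls: amphotericin B at 10 µg/mL as positive control.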
# RAM inhibit: blocks the yeast RAM network | S. cerevisiae dse1pr::URA3 reporter, 5-FOA growth OD615, 2 d; analog-sensitive cbk1-as2 kinase mutant strain | inhibition, % at 50 µM | actives 1.8% (n = 190,000);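 active = inhibition above a set limit, 3 SD over mean compound inhibition, cut at about 8.4% in these data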;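 also: inhibition rescues growth on 5-FOA so higher OD means more RAM inhibition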
# SDO1 yeast rescue: restores growth of sdo1-depleted yeast. S. cerevisiae sdo1-depleted JHY4D growth rescue, OD600 30 h; hits give high values; pdr5 snq2 efflux-pump mutant strain. z-score at 10 µM. actives 0.21% (n = 140,000);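 active = z-score above 3 at both the 24 hr and the 30 hr optical density reads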
# Yeast life ext: yeast lifespan extension; S. cerevisiae growth with nicotinamide, OD615; deaD strain in restrictive glucose medium; inhibition of the nicotinamide effect, % at 10 µM; actives 0.68% (n = 130,000); AID 775;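 active = inhibition above a set limit, placed 3 SD over the median of all compounds, cut at about 26% in these data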
#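 System: DeaD-strain S. cerevisiae / Buffer or medium: CSMM-D, restrictive glucose (dextrose) synthetic minimal medium / Probe or stimulus: nicotinamide, 1.5 mM, co-present with compound / Compound: one concentration, 10 µM, DMSO 0.25% / Incubation: 48 h compound exposure at 30 °C, humidified / Technique: optical density (absorbance) at 615 nm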
# Hits are given with their value; n = inactive; x = not tested or not shown. Compounds with a hit are over-represented: about 2.7% of the library has one in this group of screens.
SMILES,BB579 growth dn,RAM inhibit,SDO1 yeast rescue,Yeast life ext
Cc1cc(N/N=C/c2ccccc2O)nc(-c2ccccc2O)n1,n,n,n,n
N=C1/C(=C/c2cccn2-c2ccc([N+](=O)[O-])cc2)C(=O)N=C2SC=CN12,n,10.2,n,n
Cc1ccc(C(=O)N2CCc3ccccc32)o1,n,n,n,n
N#CC(CO)(Cc1ccc(OC(F)F)cc1)c1nc2ccccc2[nH]1 (stereo not given),n,n,n,n
CC(=O)c1ccc(NC(=O)COc2ccc3c(c2)OCO3)cc1,x,n,x,x
CCOC(=O)c1nonc1NC(C)=O,n,n,n,x
O=C(COC(=O)c1ccc(Cl)c(S(=O)(=O)N2CCc3ccccc3C2)c1)Nc1ncc(Cl)cc1Cl,n,10,n,n
CCC(Sc1nc(C)cc(C)n1)C(=O)NC1=NN=C(c2ccc(C)cc2)CS1 (stereo not given),n,n,n,n
Cc1ccccc1N(CC(=O)Nc1ccccc1C(=O)O)S(C)(=O)=O,n,n,n,n
O=C(NC1CCCC1)C(c1cccs1)N(C(=O)c1ccno1)c1ccccc1 (stereo not given),n,n,n,n
CSCCCNC(=S)N1CCc2ccccc2C1,x,n,x,x
CCOc1ccc(Cl)cc1S(=O)(=O)N1CCN(c2ccc(F)cc2)CC1,n,9.0,n,n
CC(C)(C)c1n[nH]c2c1CCCC2,n,n,n,28.0
N#CCSc1nc2ccccc2c2nc3ccccc3n12,61,n,n,n
COc1cc(CNCCN2CCOCC2)ccc1OCc1cccc(Cl)c1,52.5,n,n,n
CCc1nnc(NC(=O)CSc2nnc(COc3ccc(C)cc3)n2-c2ccccc2)s1,n,8.7,n,n
CCCCNC(=S)NCc1ccc2c(c1)cc(C)n2C,44.7,n,n,n
COn1c(SC2CCCCC2)nc2ccccc2c1=O,n,n,n,45.8
Cc1sc2nc(C3CCCCC3)nc(SCC(=O)N3CC(=O)Nc4ccccc43)c2c1C,n,8.5,n,n
COc1cc(/C=C/C(=O)OCC(=O)NC(=O)NC(C)C)cc(S(=O)(=O)N2CCc3ccccc32)c1OC,x,n,x,x
Cc1c(C(=O)C(=O)NCC2CCCO2)c2ccccc2n1C (stereo not given),x,n,x,x
Cc1noc(C)c1COc1ccc(C(=O)NCCc2ccccn2)cc1,x,n,x,x
CC(=O)Cc1nsc(Nc2ccc(Cl)cc2)n1,x,n,x,x
COc1cc(C)ccc1OCCOc1c(Cl)cc(Cl)cc1Cl,n,9.9,n,n
CCCc1c(C)nn(-c2ncccc2[N+](=O)[O-])c1C,x,n,x,x
SMILES,BB579 growth dn,RAM inhibit,SDO1 yeast rescue,Yeast life ext
Nc1sc(-c2ccccc2)cc1C(=O)O,n,n,n,84.0
CCCNC(=O)COC(=O)/C(C#N)=C/c1cc(C)n(CCC)c1C,x,n,x,x
CC1CC2(CCCCC2)Nc2c1ccc1ccccc21 (stereo not given),n,9.4,n,x
CCC(=O)N(Cc1ccco1)c1nc(-c2ccc(OC)cc2)cs1,n,10.0,n,x
CCOc1nc(C)cc(C)c1S(=O)(=O)c1ccc(Cl)cc1,x,8.7,x,x
O=C(NCc1ccc2c(c1)OCO2)c1ccc(N2CCCCCC2)c([N+](=O)[O-])c1,n,n,n,n
CC(C)C(=O)NNC(=O)CSc1nnnn1C(C)C,x,n,x,x
O=C(Cn1cncc1-c1ccc([N+](=O)[O-])cc1)Nc1ccccc1F,n,n,n,n
CCC(=O)NC(c1ccc(C)cc1)c1cc([N+](=O)[O-])c2cccnc2c1O (stereo not given),85,n,n,n
NNc1ccc2c(C(F)(F)F)cc(C(F)(F)F)nc2n1,x,n,x,x
CC(C)C(OC(=O)CN1C(=O)COc2ccccc21)C(=O)NC1CCCC1 (stereo not given),n,n,n,34
O=C(O)CCCn1cc(NC(=O)COc2ccc([N+](=O)[O-])cc2)cn1,x,n,x,x
CC(=O)NC(c1ccc(C)cc1)c1cc([N+](=O)[O-])c2cccnc2c1O (stereo not given),x,n,x,x
Cc1cc(CC(C)C)n(-c2nc3ccccc3c(=O)n2OCC(=O)N(C)C)n1,n,n,n,n
COc1cc(CN2CCCC(C(=O)c3ccccc3SC)C2)cc(OC)c1 (stereo not given),x,n,x,x
COC(=O)CSc1nc(-c2ccccc2)cc(-c2ccco2)c1C#N,n,9.7,n,n

# Assay outcomes: PubChem, several laboratories
